Assay results taken from ChEMBL document CHEMBL1142240, “Lissoclibadins 4-7, polysulfur aromatic alkaloids from the Indonesian ascidian Lissoclinum cf. badium” (J Nat Prod, 2007).
Calls of active or inactive are those of the source. The calls are words filed in the database; no cut-off is given here.

How the values were obtained:
[1] = test system: Mucor hiemalis; experiment: Antimicrobial activity against Mucor hiemalis IAM 6088 at 50 ug/disk; assay type: functional; conditions: for zone of inhibition at 50 µg/disc: read-out: IZ
[2] = test system: Mucor hiemalis; experiment: Antimicrobial activity against Mucor hiemalis IAM 6088 at 20 ug/disk; assay type: functional; conditions: read-out: IZ
[3] = test system: Saccharomyces cerevisiae; experiment: Antimicrobial activity against Saccharomyces cerevisiae IAM 1438T at 50 ug/disk; assay type: functional; conditions: read-out: IZ
[4] = test system: Staphylococcus aureus; experiment: Antimicrobial activity against Staphylococcus aureus IAM 12544T at 50 ug/disk; assay type: functional; conditions: read-out: IZ
[5] = test system: Escherichia coli; experiment: Antimicrobial activity against Escherichia coli IAM 12119T at 50 ug/disk; assay type: functional; conditions: read-out: IZ
[6] = test system: Escherichia coli; experiment: Antimicrobial activity against Escherichia coli IAM 12119T at 20 ug/disk; assay type: functional; conditions: read-out: IZ
[7] = Inhibition of colony formation in Chinese hamster V79 cells; assay type: functional, cell-based; conditions: Cricetulus griseus
Procedure, shortened: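 Compound added in DMSO at 0.01–10 μM, then 4 further days of incubation. Colonies counted; relative plating efficiency taken as colony number in sample dish over control dish; EC50 derived.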

[8] = test system: Saccharomyces cerevisiae; experiment: Antimicrobial activity against Saccharomyces cerevisiae IAM 1438T at 20 ug/disk; assay type: functional; conditions: read-out: IZ
[9] = test system: Staphylococcus aureus; experiment: Antimicrobial activity against Staphylococcus aureus IAM 12544T at 20 ug/disk; assay type: functional; conditions: read-out: IZ

Structure (SMILES) | zone of inhibition at 50 µg/disc [1] [mm] | zone of inhibition at 20 µg/disc [2] [mm] | zone of inhibition at 50 µg/disc [3] [mm] | zone of inhibition at 50 µg/disc [4] [mm] | zone of inhibition at 50 µg/disc [5] [mm] | zone of inhibition at 20 µg/disc [6] [mm] | EC50 [7] [nM] | zone of inhibition at 20 µg/disc [8] [mm] | Activity [1] | zone of inhibition at 20 µg/disc [9] [mm]
COc1c(OC)c2c(c(CCN(C)C)c1SC)SSS2 | 23 | 17.4 | 11.8 | 10.3 | 17.8 | 14.4 | 190 | – | – | –
COc1c(OC)c2c(c(CCN(C)C)c1SC)SSSSS2 | 26.2 | 19.6 | 15.2 | 14.2 | 17.1 | 13.1 | 150 | 10.5 | – | –
COc1c(OC)c2c(c(CCN(C)C)c1SC)SSc1c(CCN(C)C)c(SC)c(OC)c(OC)c1Sc1c(OC)c(OC)c(SC)c(CCN(C)C)c1S2 [LISSOCLIBADIN 1] | – | – | – | – | – | – | 200 | – | – | –
COc1c(SC)c(CCN(C)C)c2sc3c(OC)c(OC)c(SC)c(CCN(C)C)c3ssc2c1OC [LISSOCLIBADIN 2] | 13.8 | – | – | – | – | – | 80 | – | – | –
COc1c(OC)c2c(c(CCN(C)C)c1SC)Sc1c(OC)c(OC)c(SC)c(CCN(C)C)c1S2 [LISSOCLIBADIN 3] | – | – | – | – | – | – | 340 | – | – | –
COc1cc(CCN(C)C)c2sc3c(O)c(OC)cc(CCN(C)C)c3ssc2c1O [LISSOCLIBADIN 4] | – | – | – | 13.1 | 15.7 | – | 710 | – | inactive | 10.8
COc1cc(CCN(C)C)c2sc3c(OC)c(OC)c(SC)c(CCN(C)C)c3ssc2c1O [LISSOCLIBADIN 5] | – | – | 6.2 | 15.8 | 11.6 | – | 60 | – | – | 9
COc1cc(CCN(C)C)c2c(c1O)Sc1c(CCN(C)C)c(SC)c(OC)c(OC)c1S2 [LISSOCLIBADIN 6] | – | – | 7.8 | 13.8 | 10.8 | – | 60 | – | – | 10
COc1cc(CCN(C)C)c2c(c1O)SSc1c(CCN(C)C)cc(OC)c(O)c1SS2 [LISSOCLIBADIN 7] | – | – | 16.8 | 13.1 | 9.9 | – | 170 | – | – | 9.4
COc1c(OC)c2c(c(CCN(C)C)c1SC)Sc1c(CCN(C)C)c(SC)c(OC)c(OC)c1S2 [LISSOCLINOTOXIN E] | – | – | – | – | – | – | 270 | – | – | –
COc1c(SC)c(CCN(C)C)c2sc3c(CCN(C)C)c(SC)c(OC)c(OC)c3ssc2c1OC [LISSOCLINOTOXIN F] | 18 | 10.5 | – | – | – | – | 280 | – | – | –
